# CHO parental Ca: counter-screen for OX1R antagonists: effect in parental CHO cells; AID 463079; hit rate 0.63% among 330,000; inhibition, % at 5.6 µM; parental CHO-K1, ATP-induced calcium, Fluo-8 fluorescence;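 active = inhibition above that plate's mean sample inhibition plus 3 SD, cut at about 26% in these data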;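 also: 0% = ATP-challenged DMSO wells and 100% = DMSO wells without ATP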
#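 test system = CHO parental line | reagent = ATP stimulus | measured by = intracellular calcium via Fluo-8 no-wash fluorescent dye | control set = ATP and no-ATP DMSO wells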
# OX1R antag-1: antagonists of human orexin 1 receptor (OX1R) | hit rate 1.8% among 330,000 | inhibition, % at 6.6 µM | O43613 | OX1R-expressing cells, FRET antagonist read-out | AID 485270; in the data active = inhibition mostly above about 38%, no sharp cut-off; inactive = mostly below about 40%;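 also: 0% = agonist challenge alone and 100% = reference antagonist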
# Target sequence (O43613 whole entry, looked up): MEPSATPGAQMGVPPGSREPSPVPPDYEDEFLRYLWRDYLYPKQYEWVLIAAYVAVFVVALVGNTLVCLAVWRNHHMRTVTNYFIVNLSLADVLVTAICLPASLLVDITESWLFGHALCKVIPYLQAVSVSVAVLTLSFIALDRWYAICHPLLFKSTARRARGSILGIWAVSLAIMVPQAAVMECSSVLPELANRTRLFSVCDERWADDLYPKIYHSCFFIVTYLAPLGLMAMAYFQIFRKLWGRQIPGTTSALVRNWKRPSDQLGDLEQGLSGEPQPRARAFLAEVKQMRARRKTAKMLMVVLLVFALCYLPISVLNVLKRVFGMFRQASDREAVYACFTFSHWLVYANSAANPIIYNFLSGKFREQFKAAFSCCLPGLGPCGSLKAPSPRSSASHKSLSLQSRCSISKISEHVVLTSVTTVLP
# TAAR1 agonist: human TAAR1 agonism. hit rate 0.99% among 360,000. activation, % at 3 µM. Q96RJ0. CHO RD-HGA16 TAAR1, Fluo-8 calcium fluorescence; vehicle wells 0%, saturating PEA agonist 100%;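 active = activation above the mean activation of all test compounds in the run plus 3 SD, cut at about 38% in these data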
#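 Assay system: CHO-derived RD-HGA16 cells with stable Gα16 and human TAAR1; timing: 17-24 h seeding, 75 min 37 °C dye, 30 min RT; read-out: % activation from peak over basal fluorescence ratio, DMSO-to-PEA scaled; measured by: kinetic Fluo-8 calcium fluorescence; benchmarks: low control DMSO, high control PEA (EC100); doses: 3 µM single concentration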
# TAAR1 antag: antagonists of human TAAR1 | Q96RJ0 | inhibition, % at 3 µM | CHO RD-HGA16 TAAR1, Fluo-8 calcium fluorescence, antagonist | hit rate 1.5% among 360,000 | AID 624466;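 active = inhibition above a per-plate cutoff, the mean inhibition of test compounds on that plate plus 3 SD, cut at about 49% in these data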;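 also: 0% = DMSO plus EC80 beta-PEA response and 100% = DMSO alone without agonist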
#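 System: CHO RD-HGA16 cells bearing hTAAR1. Reagent: EC80 β-phenethylamine stimulus. Schedule: seeding 17-24 h prior, 75-min 37 °C, 30-min RT dye loading. Signal: Fluo-8 intracellular calcium dye fluorescence, real-time kinetic reads. Read-out: % inhibition from peak post-agonist over basal fluorescence ratio. Benchmarks: vehicle wells and EC80 agonist wells. Replicates: n of 1.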
# GPR7 antag: human neuropeptides B/W receptor 1 antagonism. P48145. GPR7-expressing cells, fluorescence antagonist assay. inhibition, % at 4.4 µM. hit rate 1.1% among 290,000. AID 1861; in the data active = inhibition above about 16%, passing the limit was not always enough;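 also: cells stimulated with the agonist NPW; 0% = agonist with vehicle and 100% = vehicle without agonist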
# OX1R antag-2: blocks the human orexin 1 receptor | O43613 | CHO/OX1R cells, Fluo-8 calcium fluorescence, orexin A | inhibition, % at 5 µM | hit rate 0.43% among 330,000 | AID 434989;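 active = inhibition above its plate's threshold, mean inhibition of all tested compounds on the plate plus 3 SD, cut at about 37% in these data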;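 also: 0% = orexin A challenge wells and 100% = SB-334867-A antagonist wells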
# OX1R Ca confirm: confirmation of human orexin 1 receptor antagonists | shares compounds with OX1R antag-2 | CHO/OX1R cells, orexin A calcium Fluo-8 fluorescence | inhibition, % at 5 µM | hit rate 38% among 1,100 | AID 492963; in the data active = inhibition above about 29%;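 also: 0% = agonist challenge alone and 100% = reference antagonist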
# CHO Ca counter: counter-screen: parental CHO calcium response change, triplicate; shares compounds with OX1R antag-2; parental CHO-K1, ATP-induced calcium, Fluo-8 fluorescence; inhibition, % at 5.6 µM; hit rate 9.3% among 1,100; AID 492965;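 active = inhibition above a per-plate limit, the mean inhibition of that plate's test compounds plus 3 SD, cut at about 25% in these data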;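 also: 0% = ATP challenge with DMSO and 100% = DMSO without ATP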
# OX1R HTRF confirm: confirmation of human orexin 1 receptor antagonists, HTRF format; shares compounds with OX1R antag-1; OX1R-expressing cells, HTRF antagonist assay; inhibition, % at 6.6 µM; hit rate 49% among 1,800; in the data active = inhibition above about 55%;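 also: CHO cells expressing OX1R stimulated with orexin A at about EC80; 0% = agonist challenge alone and 100% = reference antagonist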
# CHO-K1 HTRF: signal in parental CHO-K1 cells, OX1R antagonist counter-screen; HTRF counterscreen; inhibition, % at 6.6 µM; AID 493232; shares compounds with OX1R antag-1; hit rate 48% among 1,800; in the data active = inhibition above about 17%;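 also: 0% = agonist challenge with vehicle and 100% = vehicle alone without agonist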
# * = called active by the depositor; x = no result given. This is a sample that favours compounds with a hit; in the whole collection about 4.6% have one here.
SMILES,CHO parental Ca,OX1R antag-1,TAAR1 agonist,TAAR1 antag,GPR7 antag,OX1R antag-2,OX1R Ca confirm,CHO Ca counter,OX1R HTRF confirm,CHO-K1 HTRF
CN(Cc1ccccc1)C(=O)c1[nH]cnc1C(=O)N[C@@H](Cc1ccccc1)C(=O)OC(C)(C)C,-28.1,76.8*,9.8,20.2,-0.6,35.1,42.8*,-11.3,77.2*,1.5
CC(=O)NC(c1cc(Cl)c2cccnc2c1O)C(C)C (centres undefined),-7.5,-0.1,18.6,2.5,x,-15.4,x,x,x,x
CSc1nc2ccc3nc(NC(=O)c4ccccc4)sc3c2s1,-14.6,83.8*,2.3,-11.9,-6.6,46.4*,78.8*,-12.9,95.3*,10.9
N#C/C(=C\Nc1ccc2c(c1)OCCO2)c1nc2ccccc2[nH]1,-10.2,91.1*,7.3,11.6,-29.4,28.3,12.5,-11.0,73.7*,9.5
CC(=O)Nc1ccc(NC(=O)C(C)OC(=O)COc2ccc(Nc3ccccc3)cc2)cc1 (centres undefined),-9.7,30.7*,15.0,13.2,x,41.4*,32.9*,-1.1,24.1,4.6
O=c1cc(-c2ccsc2)oc2ccc(-c3ccc4cc[nH]c4c3)cc12,4.0,63.1*,13.7,43.6,x,72.4*,37.0*,-9.5,75.3*,-7.3
O=C(CSc1nc2ncc(Br)cc2[nH]1)c1ccc([N+](=O)[O-])cc1,9.2,9.6,0.3,-1.7,-7.8,3.9,x,x,x,x
O=C(c1cnn2c(C(F)(F)F)cc(-c3ccco3)nc12)N1CCCCCC1,-15.3,25.2,3.0,-7.8,2.9,-15.5,x,x,x,x
Cc1nn(-c2ccccc2)c(C)c1/C=N/NC(=O)c1cc(-c2ccccc2)n[nH]1,-23.1,97.8*,14.8,38.6,8.8,87.4*,63.7*,-5.3,80.8*,-18.8
CC(C)C(NS(=O)(=O)c1cccc2nsnc12)C(=O)N1CCn2c1nc1ccccc12 (centres undefined),-13.6,134.1*,0.0,13.1,-6.5,27.4,19.1,-8.6,92.2*,16.2
COc1cc2cc(C(=O)N/N=C/c3ccc(F)cc3)[nH]c2cc1OC,-7.2,67.5*,1.1,8.6,-15.7,29.2,14.5,2.8,73.3*,8.8
Cc1cc(Br)cn2c(Cc3ccsc3)c(-c3ccco3)nc12,x,x,-0.7,-15.7,x,x,x,x,x,x
CCOc1ccccc1NC(=O)c1ccccc1-c1nc(-c2ccccc2OC)no1,8.7,87.1*,10.6,65.7*,8.1,45.3*,11.3,-11.7,54.5,5.6
CCOC(=O)C1=CCN(S(=O)(=O)c2ccccc2Br)C1c1ccc(Cl)cc1 (centres undefined),x,x,1.2,28.1,x,x,x,x,x,x
Fc1cccc2sc(Nc3nc4cc5c(cc4s3)OCO5)nc12,-12.3,75.5*,1.9,39.1,-5.6,41.4*,22.5,0.1,59.3*,6.4
CCOc1ccc(/C=C/C(=O)Nc2ccccc2C(F)(F)F)cc1,1.8,19.0,-1.3,-20.0,-2.7,-16.3,x,x,x,x
CCN(CC)S(=O)(=O)c1cc(NC(=O)CSCc2c(C)noc2C)ccc1C,-9.6,74.4*,3.2,-3.4,x,45.7*,35.7*,-21.9,80.2*,-13.2
Cc1cc(C)cc(CSCC(=O)N/N=C/c2ccc(OCC(=O)NCc3ccco3)cc2)c1,-19.6,58.5*,x,x,1.8,50.3*,31.8*,-2.0,53.8,6.8
Cc1[nH]c2ccc(C(=O)OC(C)C(=O)NC3CCCCC3C)cc2c1C (centres undefined),11.0,28.5,-2.6,7.7,x,31.6,14.4,-6.0,x,x
O=C(NCC1CCN(C(=O)C(=O)c2cccs2)CC1)c1ccc2ccccc2c1,x,x,4.0,7.4,x,x,x,x,x,x
COc1ccc(CCC(=O)OCC(=O)Nc2ccccc2OC(F)F)cc1OC,-23.6,7.2,6.9,-11.4,1.4,-31.3,x,x,x,x
